# Active and inactive are the calls of the source. The rule behind the calls is not given here.
# Experiments:
# Format in all cases: cell-based
# Homo sapiens [1] = species on record: Homo sapiens; test: Inhibition of Mg2+ ATPase activity in human red blood cells at 25 uM by spectrophotometry
# Outline: (§1)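 Mg2+-ATPase was assayed with calmodulin-depleted human erythrocyte membranes (2.5 mg/ml) at 37° for 1 h, without added CaCl2, in 65 mM KCl, 20 mM K-HEPES, 5 mM MgCl2, 0.1 μM calmodulin and 0.1 mM EGTA. Compounds in DMSO (2.5% final) were added before starting with 2 mM ATP (pH 7.4). Liberated phosphate was measured spectrometrically, in duplicate.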
# Homo sapiens [2] = species on record: Homo sapiens; test: Inhibition of Mg2+ ATPase activity in human red blood cells at 50 uM by spectrophotometry; outline: as §1
# Homo sapiens [3] = species on record: Homo sapiens; test: Inhibition of Mg2+ ATPase activity in human red blood cells at 100 uM by spectrophotometry; outline: as §1
# Homo sapiens [4] = species on record: Homo sapiens; test: Inhibition of Mg2+ ATPase activity in human red blood cells at 200 uM by spectrophotometry; outline: as §1
# Homo sapiens [5] = species on record: Homo sapiens; test: Inhibition of Mg2+ ATPase activity in human red blood cells at 800 uM by spectrophotometry; outline: as §1
# Homo sapiens [6] = species on record: Homo sapiens; test: Inhibition of Mg2+ ATPase activity in human red blood cells at 1600 uM by spectrophotometry; outline: as §1
# Homo sapiens [7] = species on record: Homo sapiens; test: Inhibition of Ca2+ ATPase activity in human red blood cells at 25 uM by spectrophotometry
# Outline: (§2)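 Calmodulin-depleted membranes from human packed erythrocytes (2.5 mg/ml) were incubated for 1 h at 37° in 65 mM KCl, 20 mM K-HEPES, 5 mM MgCl2, 50 μM CaCl2 (50.4 μM free Ca2+), 0.1 μM calmodulin and 0.1 mM EGTA. Test agents in DMSO (2.5% final) were added before 2 mM ATP (pH 7.4). Released phosphate was read spectrometrically, Mg2+-ATPase activity was subtracted, and assays were run in duplicate.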
# Homo sapiens [8] = species on record: Homo sapiens; test: Inhibition of Ca2+ ATPase activity in human red blood cells at 50 uM by spectrophotometry; outline: as §2
# Homo sapiens [9] = species on record: Homo sapiens; test: Inhibition of Ca2+ ATPase activity in human red blood cells at 100 uM by spectrophotometry; outline: as §2
# Homo sapiens [10] = species on record: Homo sapiens; test: Inhibition of Ca2+ ATPase activity in human red blood cells at 200 uM by spectrophotometry; outline: as §2
# Homo sapiens [11] = species on record: Homo sapiens; test: Inhibition of Ca2+ ATPase activity in human red blood cells at 400 uM by spectrophotometry; outline: as §2
# Homo sapiens [12] = species on record: Homo sapiens; test: Inhibition of Ca2+ ATPase activity in human red blood cells at 800 uM by spectrophotometry; outline: as §2
# Homo sapiens [13] = species on record: Homo sapiens; test: Inhibition of Ca2+ ATPase activity in human red blood cells at 1600 uM by spectrophotometry; outline: as §2
# [14] = Inhibition of Ca2+ ATPase activity in human red blood cells by spectrophotometry; outline: as §2
# Homo sapiens [15] = species on record: Homo sapiens; test: Inhibition of Mg2+ ATPase activity in human red blood cells at 400 uM by spectrophotometry; outline: as §1
Structure (SMILES),inhibition (Homo sapiens [1]),inhibition (Homo sapiens [2]),inhibition (Homo sapiens [3]),inhibition (Homo sapiens [4]),inhibition (Homo sapiens [5]),inhibition (Homo sapiens [7]),inhibition (Homo sapiens [8]),inhibition (Homo sapiens [9]),inhibition (Homo sapiens [10]),inhibition (Homo sapiens [11]),inhibition (Homo sapiens [12]),IC50 [14],Activity (Homo sapiens [13]),further results
CCC/C=C1/OC(=O)C2=C1CC[C@H](O)[C@H]2O (relative stereo),21%,13%,32%,32%,71%,0%,3%,8%,36%,72%,87%,260 µM,,inhibition (Homo sapiens [6]): 82%; inhibition (Homo sapiens [13]): 94%
OC[C@H]1O[C@@H](Oc2cc(O)cc(O)c2/C=C/c2ccc(O)cc2)[C@H](O)[C@@H](O)[C@@H]1O,,,,,,,,,,,,,,Activity (Homo sapiens [1]): inactive; Activity (Homo sapiens [2]): inactive; Activity (Homo sapiens [3]): inactive; Activity (Homo sapiens [4]): inactive; Activity (Homo sapiens [7]): inactive; Activity (Homo sapiens [8]): inactive; Activity (Homo sapiens [9]): inactive; Activity (Homo sapiens [10]): inactive
COc1ccc(/C=C/c2cc(O)cc(O[C@@H]3O[C@H](CO)[C@@H](O)[C@H](O)[C@H]3O)c2)cc1O,,,,,,,,,,,,,inactive,
Cc1cc(O)c2c(c1)C(=O)c1cccc(O)c1C2=O,,,,,,,,,,,,,inactive,
O=C(O)c1cc(O)c2c(c1)C(=O)c1cccc(O)c1C2=O,,,,,,,,,,,,,inactive,
OC[C@H]1O[C@@H](Oc2c(O)cc(O)cc2/C=C/c2ccc(O)cc2)[C@H](O)[C@@H](O)[C@@H]1O,14%,25%,28%,41%,62%,8%,8%,15%,44%,70%,95%,240 µM,,inhibition (Homo sapiens [15]): 56%; inhibition (Homo sapiens [6]): 75%; inhibition (Homo sapiens [13]): 98%
CCC/C=C1/OC(=O)C2=C1CC[C@H](O)[C@@H]2O (relative stereo),0%,17%,36%,52%,85%,0%,0%,27%,62%,79%,90%,160 µM,,inhibition (Homo sapiens [15]): 67%
Cc1cc(O)c2c(c1)C(=O)c1cc(O)cc(O)c1C2=O,,,,,,,,,,,,,inactive,
